Values after ≈ are worked out from the molar mass of the structure shown. Active and inactive are the calls of the source. No cut-off for these calls is given here.
Legend:
[1] = tested on: Human alphaherpesvirus 2; assay: Antiviral activity against HSV2
[2] = tested on: Human alphaherpesvirus 1; assay: Antiviral activity against HSV1; format: functional
[3] = tested on: Human alphaherpesvirus 1; assay: Antiviral activity against HSV1 Sheely infected in monkey BSC-1 cells assessed as reduction of plaque formation at 2 ug/ml after 4 days using crystal violet staining relative to control; format: functional; conditions: Human alphaherpesvirus 1, Sheely, BSC-1, in Primates, 96 h
Summary of the method: (§1)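 BSC-1 monolayers, 4 days old and confluent, were infected with 20-60 PFU in MEM + 2% FCS. They were overlaid with agar (1% ionagar + 2× M-199 + 5% FCS) containing compound, four flasks per condition. Uninfected monolayers with compound served as controls. Flasks were incubated inverted at 37 °C for 4 days, formalin-fixed overnight at 4 °C and crystal violet-stained. Mean plaque count gave % reduction versus infected untreated cultures.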

[4] = tested on: Human alphaherpesvirus 2; assay: Antiviral activity against HSV2 Curtis infected in monkey BSC-1 cells assessed as reduction of plaque formation at 2 ug/ml after 4 days using crystal violet staining relative to control; format: functional; conditions: Human alphaherpesvirus 2, Curtis, BSC-1, in Primates, 96 h
Summary of the method: as §1

[5] = tested on: Human alphaherpesvirus 2; assay: Antiviral activity against HSV2 Curtis infected in monkey BSC-1 cells assessed as reduction of plaque formation at 3 ug/ml after 4 days using crystal violet staining relative to control; format: functional; conditions: Human alphaherpesvirus 2, Curtis, BSC-1, 96 h
Summary of the method: as §1

[6] = tested on: Human alphaherpesvirus 1; assay: Antiviral activity against HSV1 Sheely infected in monkey BSC-1 cells assessed as reduction of plaque formation at 4 ug/ml after 4 days using crystal violet staining relative to control; format: functional; conditions: Human alphaherpesvirus 1, Sheely, BSC-1, in Primates, 96 h
Summary of the method: as §1

[7] = tested on: Human alphaherpesvirus 1; assay: Antiherpetic activity against HSV1 AA infected in guinea pig skin assessed as reduction of scab formation at 2% administered 24 hrs after infection as vanishing cream base daily 5 times for 4 days; format: functional, organism-based
Summary of the method: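 Guinea pigs had HSV-1 applied to shaved, epilated flanks: 0.1 mL tissue-culture virus (titer 10^6.25 TCID50) driven in by multiple vaccination-gun punctures. A 2% vanishing-cream preparation was applied topically from 24 h postinfection, five times daily for 4 days. Placebo-treated animals served as controls. Two scorers rated vesicles and followed lesions and scabbing to day 7.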

[8] = tested on: Human alphaherpesvirus 1; assay: Antiviral activity against HSV1 Sheely infected in monkey BSC-1 cells assessed as reduction of plaque formation at 3 ug/ml after 4 days using crystal violet staining relative to control; format: functional; conditions: Human alphaherpesvirus 1, Sheely, BSC-1, in Primates, 96 h
Summary of the method: as §1

[9] = tested on: Human alphaherpesvirus 2; assay: Antiviral activity against HSV2 Curtis infected in monkey BSC-1 cells assessed as reduction of plaque formation at 4 ug/ml after 4 days using crystal violet staining relative to control; format: functional; conditions: Human alphaherpesvirus 2, Curtis, BSC-1, in Primates, 96 h
Summary of the method: as §1

| Compound | MIC [1] | MIC [2] [µg/mL] | further results |
| --- | --- | --- | --- |
| CCC(=O)C(CCCCCOc1ccc(OCCCCC(C(=O)CC)C(=O)CC)cc1)C(=O)CC | inactive | – | – |
| CCC(=O)C(CCCCCCOc1ccc(OCCCCCCC(C(=O)CC)C(=O)CC)c(Cl)c1)C(=O)CC | – | 6 (≈ 10.6 µM) | – |
| CCC(=O)C(CCCCCCCOc1ccc(OCCCCCCCC(C(=O)CC)C(=O)CC)cc1)C(=O)CC | – | 25 (≈ 44.7 µM) | – |
| CCC(=O)C(CCCCOc1ccc(OCCCC(C(=O)CC)C(=O)CC)cc1)C(=O)CC | inactive | – | – |
| CCC(=O)C(CCCCCCOc1cc(Cl)c(OCCCCCCC(C(=O)CC)C(=O)CC)cc1Cl)C(=O)CC | – | 6 (≈ 10 µM) | – |
| CCC(=O)C(CCCCOc1ccc(OCCCCC(C(=O)CC)C(=O)CC)cc1)C(=O)CC | – | 3 (≈ 6.32 µM) | – |
| CCC(=O)C(CCCCCOc1ccc(OCCCCCC(C(=O)CC)C(=O)CC)cc1)C(=O)CC | – | 3 (≈ 5.97 µM) | – |
| CCC(=O)C(CCCCCCOc1ccc(OCCCCCCC(C(=O)CC)C(=O)CC)c(C)c1)C(=O)CC | – | 25 (≈ 45.9 µM) | – |
| CCC(=O)C(CCCCCCOc1ccc(OCCCCCCC(C(=O)CC)C(=O)CC)cc1)C(=O)CC | – | 6 (≈ 11.3 µM) | inhibition at 2 µg/mL [3]: 21%; inhibition at 2 µg/mL [4]: 18%; inhibition at 3 µg/mL [5]: 59%; inhibition at 4 µg/mL [6]: 89%; Activity [7]: Active; inhibition at 3 µg/mL [8]: 43%; inhibition at 4 µg/mL [9]: 93% |
| CCC(=O)C(CCCCCCCCOc1ccc(OCCCCCCCCC(C(=O)CC)C(=O)CC)cc1)C(=O)CC | inactive | – | – |
| CCC(=O)C(CCCCCCOc1cccc(OCCCCCCC(C(=O)CC)C(=O)CC)c1)C(=O)CC | – | 12 (≈ 22.6 µM) | – |
| CCC(=O)C(CCCOc1ccc(OCCCC(C(=O)CC)C(=O)CC)cc1)C(=O)CC | inactive | – | – |
